The nature of series [1]: Solubility in water by spectrophotometry. It is filed as physicochemical.
Series [2] is described as follows: Antiproliferative activity against human LXFL 529L cells after 3 days by sulforhodamine B assay. In kind it is functional, cell-based. The procedure, abridged:
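Cells kept at 37 °C in humidified 5% CO2 in RPMI 1640 with 10% heat-inactivated FBS, penicillin (100 units/mL) and streptomycin, and checked for mycoplasma. Seeded, grown 24 h, then exposed to drug for 3 days in serum-containing medium. Fixed with 50% TCA solution for 1 h at 4 °C, stained with 0.4% SRB, dye eluted in 10 mM Tris pH 10.5, read at 570 nm. Growth expressed as % T/C; IC50 derived.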
On the technique in general: In SRB staining, fixed cells bind dye roughly in proportion to their protein.

Among the data in ChEMBL document CHEMBL1165969, “Synthesis and cytotoxicity of novel indirubin-5-carboxamides” (Bioorg Med Chem, 2010) are solubility and IC50 values, retold here.

Values after ≈ are worked out from the molar mass of the structure shown.

As usually defined, the solubility is how much of the substance goes into solution per volume. Read a low solubility as a poorly soluble substance. The IC50 is the concentration that gives 50% inhibition. A lower IC50 goes with inhibition by little substance. Molecule `COc1ccc2c(c1)/C(=C1/Nc3ccccc3/C1=N\OCCO[C@@H]1O[C@H](CO)[C@@H](O)[C@H](O)[C@H]1O)C(=O)N2` yielded a solubility in series [1] of 42 µg/mL (≈ 81.8 µM). The molecule further gave an IC50 in series [2] (Homo sapiens, LXFL 529L, 72 h) of 0.5 µM.
The corresponding values for `CN1CCN(CCNC(=O)c2ccc3c(c2)/C(=C2/Nc4ccccc4C2=O)C(=O)N3)CC1` are 700 µg/mL (≈ 1620 µM) and 7.8 µM.
In series [1], `CN(C)CCNC(=O)c1ccc2c(c1)/C(=C1/Nc3ccccc3C1=O)C(=O)N2` yielded a solubility of 13 µg/mL (≈ 34.5 µM). Further, in series [2] (Homo sapiens, LXFL 529L, 72 h), half-maximal inhibition (IC50) was put at 2.3 µM.
Turning to `O=C1Nc2ccccc2/C1=C1/Nc2ccccc2C1=O` [INDIRUBIN], the midpoint of inhibition in series [2] (Homo sapiens, LXFL 529L, 72 h), the IC50, lay at 10 µM.
Turning to `O=C1Nc2ccc(C(=O)N(CCO)CCO)cc2/C1=C1/Nc2ccccc2/C1=N\O`, the solubility in series [1] came to 523 µg/mL (≈ 1280 µM). This molecule gave an IC50 in series [2] (Homo sapiens, LXFL 529L, 72 h) of 5.9 µM.
The corresponding values for `CN1CCN(C(=O)c2ccc3c(c2)/C(=C2/Nc4ccccc4C2=O)C(=O)N3)CC1` are 1000 µg/mL (≈ 2570 µM) and 3.9 µM.
Take `COS(=O)(=O)[O-].C[N+]1(C)CCN(C(=O)c2ccc3c(c2)/C(=C2/Nc4ccccc4C2=O)C(=O)N3)CC1`: in series [1], the solubility is 60000 µg/mL. The molecule further displayed an IC50 in series [2] (lxfl 529l) of 3.5 µM.
Regarding `O=C1Nc2ccc(C(=O)NCCO)cc2/C1=C1/Nc2ccccc2C1=O`, the concentration in solution in series [1] (solubility) came to 9.5 µg/mL (≈ 27.2 µM). In series [2] (Homo sapiens, LXFL 529L, 72 h), this molecule registered an IC50 of 9.2 µM.
The corresponding values for `O=C1Nc2ccc(C(=O)Nc3cccnc3)cc2/C1=C1/Nc2ccccc2C1=O` are 55.5 µg/mL (≈ 145 µM) and greater than 10 µM.
The corresponding values for `O=C1Nc2ccc(C(=O)O)cc2/C1=C1/Nc2ccccc2C1=O` are 41 µg/mL (≈ 134 µM) and 7 µM.
For `O=C1Nc2ccc(C(=O)N(CCO)CCO)cc2/C1=C1/Nc2ccccc2/C1=N\OCC(O)CO` (configuration not stated), in that order: 21 µg/mL (≈ 43.5 µM) and 43 µM.
As to `C[N+]1(C)CCN(C(=O)c2ccc3c(c2)/C(=C2/Nc4ccccc4C2=O)C(=O)N3)CC1.[I-]`, in series [1], the solubility came out at 2450 µg/mL. In series [2] (Homo sapiens, LXFL 529L, 72 h), this molecule showed an IC50 of 2.5 µM.
For `CN1CCN(CCNC(=O)c2ccc3c(c2)/C(=C2/Nc4ccccc4C2=O)C(=O)N3)CC1.Cl`, in series [1], the solubility is greater than 2000 µg/mL. Moreover, the IC50 in series [2] (lxfl 529l) came out at 6 µM.
In series [1], `CN(CC[N+](C)(C)C)C(=O)c1ccc2c(c1)/C(=C1/Nc3ccccc3C1=O)C(=O)N2.[I-]` had a solubility of 1600 µg/mL. The same molecule gave an IC50 in series [2] (Homo sapiens, LXFL 529L, 72 h) of 5.7 µM.
For `CN(C)c1ccc(NC(=O)c2ccc3c(c2)/C(=C2/Nc4ccccc4C2=O)C(=O)N3)cc1`, in that order: 580 µg/mL (≈ 1370 µM) and 1.2 µM.
For `CN(C)CCN(C)C(=O)c1ccc2c(c1)/C(=C1/Nc3ccccc3/C1=N\O)C(=O)N2`, in that order: 6400 µg/mL (≈ 15800 µM) and 2.2 µM.
The corresponding values for `O=C1Nc2ccc(C(=O)NC[C@H](O)[C@@H](O)[C@H](O)[C@H](O)CO)cc2/C1=C1/Nc2ccccc2C1=O` are 21.6 µg/mL (≈ 46 µM) and greater than 30 µM.
In turn, `CN(C)CCN(C)C(=O)c1ccc2c(c1)/C(=C1/Nc3ccccc3/C1=N\OCCO[C@@H]1O[C@H](CO)[C@@H](O)[C@H](O)[C@H]1O)C(=O)N2` returned a solubility in series [1] greater than 380 µg/mL. This molecule also showed an IC50 in series [2] (Homo sapiens, LXFL 529L, 72 h) greater than 10 µM.
The corresponding values for `O=C1Nc2ccc(C(=O)N(CCO)CCO)cc2/C1=C1/Nc2ccccc2C1=O` are 6.8 µg/mL (≈ 17.3 µM) and 4.7 µM.
`CN1CCN(c2ccc(NC(=O)c3ccc4c(c3)/C(=C3/Nc5ccccc5/C3=N\O)C(=O)N4)cc2)CC1` displayed a solubility in series [1] of 1600 µg/mL (≈ 3240 µM). The same molecule gave an IC50 in series [2] (Homo sapiens, LXFL 529L, 72 h) of 4.2 µM.
For `O=C1Nc2ccc(C(=O)N3CCNCC3)cc2/C1=C1/Nc2ccccc2C1=O`, in that order: 4.2 µg/mL (≈ 11.2 µM) and 3.2 µM.
On to `O=C1Nc2ccc(C(=O)NCCO)cc2/C1=C1/Nc2ccccc2/C1=N\O`, for which the concentration in solution in series [1] (solubility) was 179 µg/mL (≈ 491 µM). Also, half-maximal inhibition in series [2] (Homo sapiens, LXFL 529L, 72 h) (IC50) required 4.5 µM.
The molecule `CN(C)CCN(C)C(=O)c1ccc2c(c1)/C(=C1/Nc3ccccc3C1=O)C(=O)N2` yielded a solubility in series [1] of 35.4 µg/mL (≈ 90.7 µM). It took 5.4 µM to reach half-maximal inhibition in series [2] (Homo sapiens, LXFL 529L, 72 h) (IC50).
Regarding `COS(=O)(=O)[O-].C[N+](C)(C)CCNC(=O)c1ccc2c(c1)/C(=C1/Nc3ccccc3C1=O)C(=O)N2`, the solubility in series [1] worked out at 53000 µg/mL. In series [2] (Homo sapiens, LXFL 529L, 72 h), this molecule had an IC50 of 8.6 µM.
